Laboratory results reported in ChEMBL document CHEMBL1151785, “Oleanolic acid and its derivatives: new inhibitor of protein tyrosine phosphatase 1B with cellular activities” (Bioorg Med Chem, 2008).
Activity calls are given as the source filed them. No cut-off for these calls is given here.

Key:
[1] = molecular target: T1, Tyrosine-protein phosphatase non-receptor type 1 (Homo sapiens, UniProt P18031); assay: Inhibition of PTP1B by pNPP assay
T1 sequence (P18031 whole entry): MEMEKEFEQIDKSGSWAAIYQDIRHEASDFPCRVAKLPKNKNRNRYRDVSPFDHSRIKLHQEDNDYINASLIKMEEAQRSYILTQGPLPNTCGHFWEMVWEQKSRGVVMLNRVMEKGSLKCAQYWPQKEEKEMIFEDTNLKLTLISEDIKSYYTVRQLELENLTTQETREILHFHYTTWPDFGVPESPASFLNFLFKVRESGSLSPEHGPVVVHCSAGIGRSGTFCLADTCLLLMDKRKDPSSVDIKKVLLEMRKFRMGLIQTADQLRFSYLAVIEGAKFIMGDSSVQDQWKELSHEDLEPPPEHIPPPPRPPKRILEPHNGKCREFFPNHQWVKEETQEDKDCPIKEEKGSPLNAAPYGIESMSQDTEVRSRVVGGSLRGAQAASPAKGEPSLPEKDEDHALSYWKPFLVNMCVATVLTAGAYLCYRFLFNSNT

[2] = molecular target: T2, Tyrosine-protein phosphatase non-receptor type 2 (Homo sapiens, UniProt P17706); assay: Inhibition of TCPTP by pNPP assay
T2 sequence (P17706 whole entry): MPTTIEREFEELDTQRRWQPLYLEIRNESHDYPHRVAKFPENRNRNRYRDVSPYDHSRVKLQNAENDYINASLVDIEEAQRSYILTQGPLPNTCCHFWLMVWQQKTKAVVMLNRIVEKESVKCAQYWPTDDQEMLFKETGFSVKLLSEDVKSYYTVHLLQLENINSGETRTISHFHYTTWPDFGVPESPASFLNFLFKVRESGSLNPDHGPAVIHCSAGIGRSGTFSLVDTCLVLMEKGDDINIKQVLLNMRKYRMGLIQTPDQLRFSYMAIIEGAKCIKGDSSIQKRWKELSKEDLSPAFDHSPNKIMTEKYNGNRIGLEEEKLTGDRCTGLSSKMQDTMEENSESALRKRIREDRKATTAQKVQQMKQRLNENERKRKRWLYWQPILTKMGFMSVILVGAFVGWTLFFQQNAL

[3] = molecular target: Tyrosine-protein phosphatase non-receptor type 6 (Homo sapiens, UniProt P29350); assay: Inhibition of human recombinant SHP1
Tyrosine-protein phosphatase non-receptor type 6, sequence (P29350 whole entry): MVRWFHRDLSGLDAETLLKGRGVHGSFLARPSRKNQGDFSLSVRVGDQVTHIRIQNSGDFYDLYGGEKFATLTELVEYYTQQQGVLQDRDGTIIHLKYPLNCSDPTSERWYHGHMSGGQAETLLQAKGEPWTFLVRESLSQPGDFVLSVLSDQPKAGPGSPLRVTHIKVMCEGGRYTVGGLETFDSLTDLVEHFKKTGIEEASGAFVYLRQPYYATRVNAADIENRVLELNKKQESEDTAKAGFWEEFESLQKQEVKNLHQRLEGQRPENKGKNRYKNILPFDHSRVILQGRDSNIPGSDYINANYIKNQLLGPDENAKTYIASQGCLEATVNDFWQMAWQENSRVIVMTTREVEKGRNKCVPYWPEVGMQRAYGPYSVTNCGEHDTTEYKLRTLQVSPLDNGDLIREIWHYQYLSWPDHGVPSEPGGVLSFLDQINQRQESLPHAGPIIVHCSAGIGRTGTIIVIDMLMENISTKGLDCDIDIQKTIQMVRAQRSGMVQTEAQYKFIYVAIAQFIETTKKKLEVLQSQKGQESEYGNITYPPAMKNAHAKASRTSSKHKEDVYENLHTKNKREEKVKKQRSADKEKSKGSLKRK

[4] = molecular target: Receptor-type tyrosine-protein phosphatase F (Homo sapiens, UniProt P10586); assay: Inhibition of human recombinant LAR
Receptor-type tyrosine-protein phosphatase F, sequence (P10586 whole entry): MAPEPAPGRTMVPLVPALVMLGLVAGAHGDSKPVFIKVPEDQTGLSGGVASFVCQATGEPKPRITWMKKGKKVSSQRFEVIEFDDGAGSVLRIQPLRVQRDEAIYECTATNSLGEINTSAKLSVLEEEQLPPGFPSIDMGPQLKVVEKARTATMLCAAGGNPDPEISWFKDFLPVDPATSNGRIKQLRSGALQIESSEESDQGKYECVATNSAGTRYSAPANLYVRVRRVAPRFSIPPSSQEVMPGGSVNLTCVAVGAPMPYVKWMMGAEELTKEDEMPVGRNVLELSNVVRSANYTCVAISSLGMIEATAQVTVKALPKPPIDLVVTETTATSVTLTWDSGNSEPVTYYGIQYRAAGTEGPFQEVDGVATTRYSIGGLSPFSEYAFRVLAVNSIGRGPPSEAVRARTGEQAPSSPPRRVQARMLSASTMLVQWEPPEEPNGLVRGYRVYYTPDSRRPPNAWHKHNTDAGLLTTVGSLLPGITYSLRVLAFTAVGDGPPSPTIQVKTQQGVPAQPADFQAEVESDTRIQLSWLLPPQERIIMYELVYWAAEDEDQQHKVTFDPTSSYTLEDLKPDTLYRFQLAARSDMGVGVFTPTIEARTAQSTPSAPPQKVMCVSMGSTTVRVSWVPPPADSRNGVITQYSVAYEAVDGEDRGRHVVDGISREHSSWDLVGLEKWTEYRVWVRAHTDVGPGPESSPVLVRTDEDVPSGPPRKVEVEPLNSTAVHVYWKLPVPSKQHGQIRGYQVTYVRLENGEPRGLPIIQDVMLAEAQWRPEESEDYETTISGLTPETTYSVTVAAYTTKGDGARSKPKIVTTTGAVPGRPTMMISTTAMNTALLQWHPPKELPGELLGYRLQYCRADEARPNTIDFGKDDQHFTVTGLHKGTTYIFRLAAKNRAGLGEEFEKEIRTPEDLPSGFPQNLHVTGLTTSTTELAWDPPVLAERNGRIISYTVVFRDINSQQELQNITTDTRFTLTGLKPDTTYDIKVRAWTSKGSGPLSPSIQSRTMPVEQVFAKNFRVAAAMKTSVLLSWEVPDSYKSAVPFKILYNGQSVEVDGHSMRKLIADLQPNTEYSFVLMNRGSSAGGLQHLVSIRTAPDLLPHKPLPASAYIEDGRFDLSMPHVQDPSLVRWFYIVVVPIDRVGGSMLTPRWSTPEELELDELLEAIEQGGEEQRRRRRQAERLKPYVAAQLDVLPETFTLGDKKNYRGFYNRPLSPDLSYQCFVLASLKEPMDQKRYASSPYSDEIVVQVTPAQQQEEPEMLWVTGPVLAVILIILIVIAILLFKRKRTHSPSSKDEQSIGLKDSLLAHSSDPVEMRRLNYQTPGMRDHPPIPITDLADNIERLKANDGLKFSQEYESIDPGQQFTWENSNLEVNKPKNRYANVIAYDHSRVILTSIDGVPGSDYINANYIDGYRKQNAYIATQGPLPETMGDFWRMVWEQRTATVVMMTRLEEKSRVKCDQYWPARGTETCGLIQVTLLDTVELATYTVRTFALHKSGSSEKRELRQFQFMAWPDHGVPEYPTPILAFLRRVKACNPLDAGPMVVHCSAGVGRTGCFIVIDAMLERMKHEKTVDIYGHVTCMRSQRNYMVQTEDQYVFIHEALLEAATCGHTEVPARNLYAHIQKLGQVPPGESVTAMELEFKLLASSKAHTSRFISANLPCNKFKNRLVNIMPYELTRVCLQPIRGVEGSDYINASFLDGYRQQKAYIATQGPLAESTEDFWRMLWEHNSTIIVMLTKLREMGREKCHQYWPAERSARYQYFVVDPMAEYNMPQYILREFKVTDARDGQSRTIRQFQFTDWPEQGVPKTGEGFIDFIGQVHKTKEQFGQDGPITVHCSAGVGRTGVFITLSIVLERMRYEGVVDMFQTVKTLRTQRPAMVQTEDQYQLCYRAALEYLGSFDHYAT

[5] = molecular target: Receptor-type tyrosine-protein phosphatase alpha (Homo sapiens, UniProt P18433); assay: Inhibition of human recombinant PTPalpha
Receptor-type tyrosine-protein phosphatase alpha, sequence (P18433 whole entry): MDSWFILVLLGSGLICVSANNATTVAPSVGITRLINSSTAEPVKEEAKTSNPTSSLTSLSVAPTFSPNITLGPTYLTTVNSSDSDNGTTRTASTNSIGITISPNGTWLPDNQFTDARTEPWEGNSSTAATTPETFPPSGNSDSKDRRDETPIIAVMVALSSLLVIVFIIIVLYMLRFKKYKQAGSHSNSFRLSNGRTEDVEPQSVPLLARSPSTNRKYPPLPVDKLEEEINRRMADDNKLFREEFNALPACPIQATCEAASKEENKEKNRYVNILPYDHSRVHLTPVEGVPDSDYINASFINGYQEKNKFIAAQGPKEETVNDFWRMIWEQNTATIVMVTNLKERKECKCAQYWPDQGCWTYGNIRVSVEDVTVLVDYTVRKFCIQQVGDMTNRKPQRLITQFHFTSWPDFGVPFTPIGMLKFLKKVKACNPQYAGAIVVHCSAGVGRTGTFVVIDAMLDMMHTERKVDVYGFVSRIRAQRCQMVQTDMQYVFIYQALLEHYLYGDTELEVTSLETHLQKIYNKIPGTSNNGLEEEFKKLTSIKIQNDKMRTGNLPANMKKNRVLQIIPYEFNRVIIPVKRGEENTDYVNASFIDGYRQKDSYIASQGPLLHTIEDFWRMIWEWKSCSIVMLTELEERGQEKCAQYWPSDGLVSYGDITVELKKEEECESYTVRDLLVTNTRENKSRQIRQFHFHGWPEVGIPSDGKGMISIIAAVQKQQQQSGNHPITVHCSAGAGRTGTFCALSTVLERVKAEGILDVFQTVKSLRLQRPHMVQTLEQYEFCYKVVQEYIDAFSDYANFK

[6] = molecular target: Receptor-type tyrosine-protein phosphatase epsilon (Homo sapiens, UniProt P23469); assay: Inhibition of human recombinant PTPepsilon
Receptor-type tyrosine-protein phosphatase epsilon, sequence (P23469 whole entry): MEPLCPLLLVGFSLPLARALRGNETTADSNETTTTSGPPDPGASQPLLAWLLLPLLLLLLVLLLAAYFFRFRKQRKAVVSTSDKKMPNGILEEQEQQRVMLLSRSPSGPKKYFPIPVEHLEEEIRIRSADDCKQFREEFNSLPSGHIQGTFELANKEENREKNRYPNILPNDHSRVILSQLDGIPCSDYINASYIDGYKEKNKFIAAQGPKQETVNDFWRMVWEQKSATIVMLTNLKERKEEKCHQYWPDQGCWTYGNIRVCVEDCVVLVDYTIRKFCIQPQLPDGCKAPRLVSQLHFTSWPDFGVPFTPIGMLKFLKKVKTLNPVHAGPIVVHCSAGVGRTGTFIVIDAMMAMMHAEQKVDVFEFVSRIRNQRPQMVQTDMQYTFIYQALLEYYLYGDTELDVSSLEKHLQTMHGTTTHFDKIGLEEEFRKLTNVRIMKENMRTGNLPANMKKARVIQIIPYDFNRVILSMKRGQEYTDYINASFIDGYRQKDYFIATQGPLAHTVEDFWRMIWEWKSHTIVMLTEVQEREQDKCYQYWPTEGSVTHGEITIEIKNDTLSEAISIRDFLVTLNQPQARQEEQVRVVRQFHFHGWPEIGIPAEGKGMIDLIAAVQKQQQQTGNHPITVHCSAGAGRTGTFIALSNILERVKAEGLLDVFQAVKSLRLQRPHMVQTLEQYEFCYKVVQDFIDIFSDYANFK

[7] = Selectivity for PTP1B to human recombinant SHP1
[8] = molecular target: Insulin receptor (Homo sapiens) (UniProt P06213); assay: Increase in human IRbeta phosphorylation expressed in CHO cells; assay type: cell-based
Procedure, shortened: (§1)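 CHO cells stably carrying human insulin receptor were grown near-confluent, then starved 2 h in serum-free Ham's F-12. Compound was given for 3 h, followed by 10 nM insulin for 10 min. Lysates were run on 8% SDS-PAGE and western blotted for phospho-IR (Tyr1162/1163), phospho-Akt (Ser473) and β-actin, with ECL detection.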

[9] = molecular target: RAC-alpha serine/threonine-protein kinase (Homo sapiens) (UniProt P31749); assay: Increase in human Akt phosphorylation expressed in CHO cells; assay type: cell-based; procedure, shortened: as §1
RAC-alpha serine/threonine-protein kinase (Homo sapiens), sequence (P31749 whole entry): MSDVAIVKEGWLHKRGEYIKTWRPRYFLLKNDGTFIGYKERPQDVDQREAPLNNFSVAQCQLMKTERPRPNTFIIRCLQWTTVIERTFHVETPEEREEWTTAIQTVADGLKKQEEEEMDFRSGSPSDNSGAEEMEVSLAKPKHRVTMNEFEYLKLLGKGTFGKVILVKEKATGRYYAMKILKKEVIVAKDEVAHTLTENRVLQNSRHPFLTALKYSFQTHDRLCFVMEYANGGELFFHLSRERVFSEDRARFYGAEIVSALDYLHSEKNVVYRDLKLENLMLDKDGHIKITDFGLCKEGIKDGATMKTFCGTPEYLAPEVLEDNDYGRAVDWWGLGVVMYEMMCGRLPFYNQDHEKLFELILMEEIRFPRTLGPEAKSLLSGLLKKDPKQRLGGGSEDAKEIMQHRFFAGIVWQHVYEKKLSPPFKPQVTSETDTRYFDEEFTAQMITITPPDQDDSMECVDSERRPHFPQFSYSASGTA

[10] = test system: L6; assay: Increase in glucose uptake in rat L6 cells after 3 hrs in absence of insulin; assay type: functional, cell-based
Procedure, shortened: (§2)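 Rat L6 myoblasts grown in α-DMEM with 10% FBS at 37 °C under 5% CO2, then differentiated in α-DMEM with 2% FBS. Used as myotubes on day 5 after 2 h serum-free starvation (0.2% BSA). Compound at 250 nM–2 µM for 3 h without insulin. 2-Deoxy[1,2-3H]glucose uptake measured over 10 min in HEPES saline, pH 7.4, 0.1 mM glucose. Lysate counts normalised to protein, given as % of basal/0.2% DMSO cells.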

[11] = test system: L6; assay: Increase in glucose uptake in rat L6 cells at 1 uM after 3 hrs in absence of insulin relative to basal; assay type: functional; procedure, shortened: as §2
[12] = test system: L6; assay: Increase in glucose uptake in rat L6 cells at 1 uM after 3 hrs in presence of insulin relative to basal; assay type: functional; settings: in the assay text read “after 2.5 hrs” for “after 3 hrs”
Procedure, shortened: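 Differentiated rat L6 myotubes (day 5) were serum-starved 2 h, exposed to 1.0 µM compound for 2.5 h, then stimulated 30 min with 1, 10 or 100 nM insulin. 2-Deoxy[1,2-3H]glucose uptake was read over 10 min (0.1 mM glucose, HEPES saline pH 7.4). Radioactivity from 0.1% Triton lysates was normalised to protein and expressed relative to basal/DMSO-treated cells.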

| SMILES | IC50 [1] [nM] | IC50 [2] [nM] | IC50 [3] [nM] | IC50 [4] [nM] | IC50 [5] [nM] | IC50 [6] [nM] | Ratio [7] | Activity [8] | Activity [9] | Activity [10] | Activity [11] [%] | Activity [12] [%] |
| --- | --- | --- | --- | --- | --- | --- | --- | --- | --- | --- | --- | --- |
| CC1(C)CC[C@]2(CCCCC(=O)N[C@@H](Cc3ccccc3)C(=O)O)CC[C@]3(C)C(=CC[C@@H]4[C@@]5(C)CC[C@H](O)C(C)(C)[C@@H]5CC[C@]43C)[C@@H]2C1 | 570 | 630 | 4080 | > 40000 | > 40000 | > 40000 | 2 |  |  |  |  |  |
| CC1(C)CC[C@]2(CCCCC(=O)N[C@@H](Cc3ccccc3)C(=O)O)CC[C@]3(C)C(=CC[C@@H]4[C@@]5(C)CC[C@H](OCc6ccc(C(=O)O)cc6)C(C)(C)[C@@H]5CC[C@]43C)[C@@H]2C1 | 150 | 160 | 890 | > 40000 | > 40000 | > 40000 | 2 | Dose-dependent effect | Active | Dose-dependent effect | 40 | 20 |
| CC1(C)CC[C@]2(C(=O)O)CC[C@]3(C)C(=CC[C@@H]4[C@@]5(C)CC[C@H](OC(=O)CC(C)(C)C(=O)O)C(C)(C)[C@@H]5CC[C@]43C)[C@@H]2C1 | 2330 | 1380 | 12400 | > 40000 | > 40000 | > 40000 | 2 |  |  |  |  |  |
